These results are taken from ChEMBL document CHEMBL4406804, “Discovery of a Potent Steroidal Glucocorticoid Receptor Antagonist with Enhanced Selectivity against the Progesterone and Androgen Receptors (OP-3633)” (J Med Chem, 2019).

In general, IC50 refers to the concentration that inhibits the measured activity by half. By solubility is commonly meant the dissolved amount per volume that the medium holds. Read a high solubility as much dissolved substance. The bioavailability is dose-corrected exposure relative to a reference, in per cent. As a reminder, the clearance is a measure of how efficiently the substance is removed, as volume per time. For orientation: Cmax means the highest concentration seen after dosing. The AUC is the area under the concentration-time curve, a measure of exposure. Low values mean less exposure, high ones more exposure.

Molecules are shown by their SMILES. Values after ≈ are worked out from the molar mass of the structure shown.

Data set [1] is described as follows: Toxicity in female rat assessed as effect on clinical observation at 250 mg/kg/day, po administered once daily via gavage for 14 days. Conditions: in vivo, 336 h. Format: organism-based.
The target of data set [2] is T1, Glucocorticoid receptor (Homo sapiens, UniProt P04150).
T1 sequence (P04150 whole entry): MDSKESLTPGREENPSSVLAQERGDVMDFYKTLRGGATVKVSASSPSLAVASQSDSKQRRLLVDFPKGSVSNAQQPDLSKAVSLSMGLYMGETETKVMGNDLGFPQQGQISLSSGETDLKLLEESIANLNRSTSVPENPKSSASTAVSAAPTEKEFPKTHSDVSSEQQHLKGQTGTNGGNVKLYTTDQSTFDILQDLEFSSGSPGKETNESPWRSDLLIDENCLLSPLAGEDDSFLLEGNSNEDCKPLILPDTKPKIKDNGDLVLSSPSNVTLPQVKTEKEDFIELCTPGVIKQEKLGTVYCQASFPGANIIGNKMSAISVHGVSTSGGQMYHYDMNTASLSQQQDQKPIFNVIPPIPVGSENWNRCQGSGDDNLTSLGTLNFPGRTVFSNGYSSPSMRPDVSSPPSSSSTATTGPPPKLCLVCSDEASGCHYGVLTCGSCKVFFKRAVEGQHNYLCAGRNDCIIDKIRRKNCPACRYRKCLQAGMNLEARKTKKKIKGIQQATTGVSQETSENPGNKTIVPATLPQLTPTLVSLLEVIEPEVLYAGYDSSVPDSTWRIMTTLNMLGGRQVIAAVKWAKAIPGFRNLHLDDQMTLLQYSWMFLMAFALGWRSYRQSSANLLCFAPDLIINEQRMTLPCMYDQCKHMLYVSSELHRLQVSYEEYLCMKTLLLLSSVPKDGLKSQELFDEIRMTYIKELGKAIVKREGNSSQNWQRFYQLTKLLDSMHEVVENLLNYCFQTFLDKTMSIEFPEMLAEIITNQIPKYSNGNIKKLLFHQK
Briefly: Displacement of fluormone tracer from full length human recombinant glucocorticoid receptor expressed in baculovirus expression system incubated for 2 hrs by competitive fluorescence polarization binding assay. (In general: In fluorescence polarisation assays a small probe gives low polarisation when free and higher when bound to something large.)

Data set [3] is described as follows: Toxicity in female rat assessed as effect on uterine weight at 250 mg/kg/day, po administered once daily via gavage for 14 days. Format: organism-based. Conditions: in vivo, 336 h.
The test system of data set [4] is Mus musculus. The data set can be described thus: Unbound plasma concentration in hsd:athymic Nude-Foxn1nu mouse xenografted with human HCC1806 cells at 150 mg/kg, po administered as single dose via gavage and measured after 1 to 6 hrs […]. In kind it is ADME, organism-based. Conditions: in vivo. In short, it runs like this:
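Mice bearing HCC1806 xenografts received a bolus oral dose of cortisol at 5 mg/kg to activate GR, plus a single oral gavage dose of the test agent at 150 mg/kg. An unbound plasma concentration-time profile was taken up to 6 h, with n = 3 mice per group.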
On the technique in general: Xenograft models place foreign cells or tissue in a host animal.

Data set [5] is described as follows: Solubility of compound in fasted state simulated intestinal fluid at pH 6.5. Format: physicochemical.
The target of data set [6] is T1, Glucocorticoid receptor. Briefly: Antagonist activity at human glucocorticoid receptor expressed in CHO-K1 cells harboring firefly luciferase gene after 20 hrs by One-Glo luciferase reporter gene assay. Format: cell-based.
Data set [7] in a line: Oral bioavailability in dog at 5 mg/kg. In kind it is ADME, organism-based, Canis lupus familiaris. Conditions: in vivo.
The nature of data set [8]: Clearance in rat at 0.5 mg/kg, iv. The settings on record: in vivo. In kind it is ADME, organism-based. Put shortly:
(§1)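 Rat PK study. The iv dose of 0.5 mg/kg was given in 10% DMSO, 70% PEG 400 and 20% water. The oral dose of 5 mg/kg was given in 5% DMSO / 95% of 0.2% Tween 80 in 0.25% CMC, adjusted to pH 4 for one compound. Read-outs were CL, Vss, iv t1/2, F, Cmax and AUC.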

Data set [9] concerns the target T2, Androgen receptor (Homo sapiens, UniProt P10275).
T2 sequence (P10275 whole entry): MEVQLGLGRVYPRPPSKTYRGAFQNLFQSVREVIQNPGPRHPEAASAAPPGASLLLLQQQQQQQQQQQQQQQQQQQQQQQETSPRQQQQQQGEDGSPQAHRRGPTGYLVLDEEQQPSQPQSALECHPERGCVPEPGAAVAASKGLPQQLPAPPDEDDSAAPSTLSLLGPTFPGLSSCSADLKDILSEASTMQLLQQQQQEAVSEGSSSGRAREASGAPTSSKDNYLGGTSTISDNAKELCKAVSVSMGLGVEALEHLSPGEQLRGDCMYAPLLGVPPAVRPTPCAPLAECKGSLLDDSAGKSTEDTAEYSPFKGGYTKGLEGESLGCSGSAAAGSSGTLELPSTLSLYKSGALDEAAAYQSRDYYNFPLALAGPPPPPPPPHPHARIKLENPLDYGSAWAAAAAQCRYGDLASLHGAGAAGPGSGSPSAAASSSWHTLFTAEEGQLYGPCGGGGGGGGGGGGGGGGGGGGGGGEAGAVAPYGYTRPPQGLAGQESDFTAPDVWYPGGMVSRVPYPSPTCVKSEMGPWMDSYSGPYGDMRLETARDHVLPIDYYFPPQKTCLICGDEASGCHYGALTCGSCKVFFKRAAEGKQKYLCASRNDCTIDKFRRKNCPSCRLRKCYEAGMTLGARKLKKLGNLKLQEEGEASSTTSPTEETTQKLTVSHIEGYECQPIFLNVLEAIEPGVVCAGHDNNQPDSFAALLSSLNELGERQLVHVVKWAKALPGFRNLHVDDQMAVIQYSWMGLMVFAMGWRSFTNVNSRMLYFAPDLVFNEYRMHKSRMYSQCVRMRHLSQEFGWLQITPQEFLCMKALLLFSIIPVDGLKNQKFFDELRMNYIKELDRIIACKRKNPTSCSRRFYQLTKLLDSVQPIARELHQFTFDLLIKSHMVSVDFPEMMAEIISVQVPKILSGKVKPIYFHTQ
Briefly: Antagonist activity at human androgen receptor in human LNCAP cells harboring firefly luciferase gene after 20 hrs by One-Glo luciferase reporter gene assay. Format: cell-based. In short, it runs like this:
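Cell-based luciferase reporter assays for GR, AR and PR, run in agonist and antagonist modes. Potency and Emax are averages of at least two determinations, reported with SD.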

Data set [10] can be described thus: Toxicity in female rat assessed as effect on food consumption at 250 mg/kg/day, po administered once daily via gavage for 14 days. Format: organism-based. Conditions: in vivo, 336 h.
The nature of data set [11]: Oral bioavailability in rat at 5 mg/kg. Format: ADME, organism-based. The settings on record: in vivo. Put shortly: as §1
The nature of data set [12]: Cmax in mini-pig at 5 mg/kg, po. Conditions: in vivo. Format: ADME, organism-based, Sus scrofa domesticus. Also on record: dose 5 mg/kg, route oral.
Data set [13] is described as follows: Clearance in mini-pig at 0.5 mg/kg, iv. Format: ADME, organism-based, Sus scrofa domesticus. Conditions: in vivo.
The test system of data set [14] is Mus musculus. Briefly: In vivo antagonist activity at glucocorticoid receptor in tumor of human HCC1806 cells xenografted in hsd:athymic Nude-Foxn1nu mouse assessed as reduction in cortisol-stimulated FKBP5 mRNA expression at 150 mg/kg, po administered as single dose via gavage and measured at 6 hrs post cortisol addition by qRT-PCR analysis (reference value: 2.3 to 4). In kind it is functional. In short, it runs like this:
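HCC1806 TNBC xenograft tumors in mice. Cortisol 5 mg/kg given orally as a bolus to activate GR. The compound was given as a single oral gavage dose of 150 mg/kg, with vehicle controls. Tumors were collected 3 and 6 h after cortisol, and FKBP5 mRNA was measured by RT-qPCR relative to vehicle. n = 3 mice/group. One-way ANOVA with Dunnett's test versus vehicle.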

Data set [15] can be described thus: Clearance in dog at 0.5 mg/kg, iv. In kind it is ADME, organism-based, Canis lupus familiaris. The settings on record: in vivo.
Data set [16] is described as follows: AUC in rat at 5 mg/kg, po. Format: ADME, organism-based. The settings on record: in vivo. Put shortly:
as §1

Regarding `CC#C[C@]1(O)CC[C@H]2[C@@H]3CCC4=CC(=O)CC[C@]4(C)[C@H]3[C@@H](c3ccc(N(C)C)cc3)C[C@@]21C`, the Activity entry in [1], in data set [3] and in data set [10] was “Non-Toxic” each time. The half-maximal inhibitory concentration (IC50) was found to be 8.5 nM in data set [2], 29 nM in data set [6] and 912 nM in data set [9]. For the same molecule, the “Cp(f)” value in data set [4] amounted to 400 nM. In data set [5], this molecule came in with a solubility of 59.5 µM (≈ 26.5 µg/mL). Further, the figures for the bioavailability in data set [7] and in data set [11] were 67.6% and 62%, respectively. For the same molecule, the clearance is 51.7 mL/min/kg in [8], 12.5 mL/min/kg in data set [13] and 10.2 mL/min/kg in [15]. Further, in data set [12], the Cmax came to 249 ng/mL. Also, in data set [14], the “fold change (FC)” value came to 2.3. The same molecule returned an exposure (AUC) in [16] of 1020 ng·h/mL.
